Read-outs that look alike come from different tables or passages of the source.
What was measured:
[1] = molecular target: SAMHD1 A1 site (Homo sapiens, UniProt Q9Y3Z3); experiment: fluorescence anisotropy competitive binding assay with 5′-FAM-pdGpdGpdG-3′ probe; conditions: competition with 5′ FAM-pdGpdGpdG-3′ probe
[2] = molecular target: T1, SAMHD1 (Homo sapiens, UniProt Q9Y3Z3); experiment: glutaraldehyde protein cross-linking assay of oligomeric state; conditions: for D (%), dimer / T (%), tetramer: 500 μM ligand, 600 nM SAMHD1; for effect on oligomeric state: 500 μM analog (dGTPαS 100 μM), 0.6 μM SAMHD1
T1 sequence (Q9Y3Z3 whole entry): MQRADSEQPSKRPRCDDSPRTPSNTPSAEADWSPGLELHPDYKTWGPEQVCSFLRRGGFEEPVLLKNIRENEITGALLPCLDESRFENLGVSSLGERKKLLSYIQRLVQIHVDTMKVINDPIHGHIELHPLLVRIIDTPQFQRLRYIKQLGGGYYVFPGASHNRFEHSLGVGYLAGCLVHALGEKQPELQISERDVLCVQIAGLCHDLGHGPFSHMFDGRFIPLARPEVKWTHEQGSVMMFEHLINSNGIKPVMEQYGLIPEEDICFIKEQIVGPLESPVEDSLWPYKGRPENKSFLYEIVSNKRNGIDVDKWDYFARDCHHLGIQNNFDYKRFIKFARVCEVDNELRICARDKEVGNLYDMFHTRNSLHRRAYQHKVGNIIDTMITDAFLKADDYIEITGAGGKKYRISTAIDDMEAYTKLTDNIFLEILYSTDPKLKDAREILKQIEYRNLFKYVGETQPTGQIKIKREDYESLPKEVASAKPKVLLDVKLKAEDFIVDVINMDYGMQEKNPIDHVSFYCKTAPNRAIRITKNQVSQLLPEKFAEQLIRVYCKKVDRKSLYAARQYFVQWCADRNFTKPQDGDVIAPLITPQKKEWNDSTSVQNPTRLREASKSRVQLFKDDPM

[3] = molecular target: T1, SAMHD1; experiment: malachite green; type: biochemical; conditions: for inhibition at 500 µM: read-out: dNTPase inhibition (%, [I] = 500 μM); for IC50: 50 μM GTP and 50 μM dATP, 11-point dose response
[4] = molecular target: SAMHD1 binding to ssRNA32 (Homo sapiens, UniProt Q9Y3Z3); experiment: fluorescence anisotropy displacement of 5′-FAM-labeled ssRNA32; conditions: read-out: EC50 ssRNA displacement; 1 μM SAMHD1, 0.5 μM ssRNA32
Chain of SAMHD1 binding to ssRNA32 (Q9Y3Z3 whole entry): as above
Procedure, shortened: (§1)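 SAMHD1 (1 μM) was preincubated with 0.5 μM 5′-FAM-labelled 32mer ssDNA or ssRNA; the two strands have identical base sequences. […] SD from triplicate experiments.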

[5] = molecular target: SAMHD1 binding to ssDNA32 (Homo sapiens, UniProt Q9Y3Z3); experiment: fluorescence anisotropy displacement of 5′-FAM-labeled ssDNA32; conditions: read-out: EC50 ssDNA displacement; 1 μM SAMHD1, 0.5 μM ssDNA32
Chain of SAMHD1 binding to ssDNA32 (Q9Y3Z3 whole entry): as above
Procedure, shortened: as §1

Chain of SAMHD1 A1 site (Q9Y3Z3 whole entry): as above

Nc1nc2c(ncn2[C@H]2C[C@H](OP(=O)(O)O[C@H]3C[C@H](n4cnc5c(N)ncnc54)O[C@@H]3CO)[C@@H](CO)O2)c(=O)[nH]1 [5′-dGpdA-5′]
Kd ([1]; read-out: binding Kd): 70 ± 13 µM | D (%), dimer [2]: 93% | T (%), tetramer [2]: 0%

Nc1nc2c(ncn2[C@@H]2O[C@H](CO)[C@@H](O)[C@H]2O)c(=O)[nH]1 [rG, guanosine]
Kd ([1]; binding Kd (μM)): 500 ± 185 µM | inhibition at 500 µM [3]: 6 ± 8.5% | D (%), dimer [2]: 64% | T (%), tetramer [2]: 0%

Cn1c[n+]([C@@H]2O[C@H](COP(=O)([O-])OP(=O)(O)OP(=O)(O)O)[C@@H](O)[C@H]2O)c2nc(N)[nH]c(=O)c21 [Compound 7-Me-GTP]
Kd ([1]; read-out: binding Kd): > 1000 µM

Nc1nc2c(ncn2[C@H]2C[C@H](O)[C@@H](CO)O2)c(=O)[nH]1 [dG, deoxyguanosine]
Kd ([1]; binding Kd (μM)): 79 ± 20 µM | IC50 ([3]; IC50 (μM)): 130 ± 89 µM | inhibition at 500 µM [3]: 65 ± 2.4% | D (%), dimer [2]: 80% | T (%), tetramer [2]: 0%

Nc1nc2c(ncn2[C@H]2C[C@H](O)[C@@H](COP(=O)(O)O)O2)c(=O)[nH]1 [dGMP]
Kd ([1]; read-out: binding Kd): 140 ± 43 µM | IC50 [3]: 110 ± 47 µM | D (%), dimer [2]: 91% | T (%), tetramer [2]: 0%

Nc1nc2c(ncn2[C@H]2C[C@H](O)[C@@H](COP(=O)(O)OP(=O)(O)O)O2)c(=O)[nH]1 [dGDP]
Kd ([1]; read-out: binding Kd): 130 ± 28 µM | effect on oligomeric state [2]: induced tetramerization | D (%), dimer [2]: 39% | T (%), tetramer [2]: 56%

Nc1nc2c(ncn2[C@@H]2O[C@H](COP(=O)(O)O)[C@@H](O)[C@H]2O)c(=O)[nH]1 [GMP]
Kd ([1]; read-out: binding Kd): 110 ± 41 µM | D (%), dimer [2]: 87% | T (%), tetramer [2]: 0%

Nc1nc2c(ncn2[C@H]2C[C@H](O)[C@@H](COP(O)(=S)OP(=O)(O)OP(=O)(O)O)O2)c(=O)[nH]1 (some centres unmarked) [dGTPαS]
effect on oligomeric state [2]: induced tetramerization

Nc1nc2c(nc(Br)n2[C@H]2C[C@H](O)[C@@H](CO)O2)c(=O)[nH]1 [Compound 8-bromo-dG, 8-bromo-deoxyguanosine]
Kd ([1]; binding Kd (μM)): > 1000 µM | D (%), dimer [2]: 62% | T (%), tetramer [2]: 0%

O=C(O)c1cccc(-c2cccc(Br)c2)c1 [Compound 1023, 3′-bromobiphenyl-3-carboxylic acid]
Kd ([1]; binding Kd (μM)): > 500 µM | IC50 ([3]; IC50 (μM)): 220 ± 150 µM | D (%), dimer [2]: 17% | T (%), tetramer [2]: 0%

Nc1nc2c([nH]c(=O)n2[C@H]2C[C@H](O)[C@@H](CO)O2)c(=O)[nH]1 [Compound 8-oxo-dG, 8-oxo-deoxyguanosine]
Kd ([1]; binding Kd (μM)): > 1000 µM | D (%), dimer [2]: 37% | T (%), tetramer [2]: 0%

Nc1nc2c(ncn2COCCO)c(=O)[nH]1 [acyclovir]
inhibition at 500 µM [3]: 68 ± 31% | D (%), dimer [2]: 78% | T (%), tetramer [2]: 0%

Nc1nc2c(ncn2[C@@H]2O[C@H](COP(=O)(O)OP(=O)(O)O)[C@@H](O)[C@H]2O)c(=O)[nH]1 [GDP]
Kd ([1]; read-out: binding Kd): 210 ± 32 µM | effect on oligomeric state [2]: can induce dimerization | D (%), dimer [2]: 88% | T (%), tetramer [2]: 0%

Nc1nc2c(ncn2[C@@H]2O[C@H](COP(=O)(O)OP(=O)(O)OP(=O)(O)O)[C@@H](O)[C@H]2O)c(=O)[nH]1 [GTP]
Kd ([1]; read-out: binding Kd): 61 ± 11 µM | EC50 [4]: 170 ± 32 µM | EC50 [5]: 89 ± 25 µM | effect on oligomeric state [2]: induced complete dimerization | T (%), tetramer [2]: 30%

Nc1ncnc2c1ncn2[C@H]1C[C@H](O)[C@@H](COP(=O)(O)O)O1 [dAMP]
Kd ([1]; read-out: binding Kd): > 1000 µM | D (%), dimer [2]: 32% | T (%), tetramer [2]: 0%
